Tests used:
[1] = Partition coefficient (logP); conditions: octanol/water
[2] = target: 5-hydroxytryptamine receptor 1B (Rattus norvegicus, UniProt P28564); assay: Inhibition affinity against 5-HT-1B receptor in rat frontal cortex using radio binding assay; format: tissue-based
[3] = target: T1, 5-hydroxytryptamine receptor 1A (Rattus norvegicus, UniProt P19327); assay: Inhibition activity against 5-hydroxytryptamine 1A receptor in rat hippocampus membranes using radio binding assays; format: cell membranes, Membrane
T1 sequence (P19327 whole entry): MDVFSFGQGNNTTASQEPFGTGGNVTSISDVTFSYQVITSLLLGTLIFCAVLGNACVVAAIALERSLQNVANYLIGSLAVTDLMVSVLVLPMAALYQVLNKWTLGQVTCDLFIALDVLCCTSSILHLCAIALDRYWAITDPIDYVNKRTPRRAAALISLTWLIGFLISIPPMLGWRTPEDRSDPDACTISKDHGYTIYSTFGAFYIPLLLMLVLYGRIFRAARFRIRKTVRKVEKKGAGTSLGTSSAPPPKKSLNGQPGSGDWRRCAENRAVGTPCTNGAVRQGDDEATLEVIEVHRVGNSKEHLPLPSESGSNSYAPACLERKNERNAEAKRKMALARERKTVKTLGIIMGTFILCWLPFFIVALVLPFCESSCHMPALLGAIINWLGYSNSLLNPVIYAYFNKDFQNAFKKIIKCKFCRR
Procedure, shortened: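 Displacement of 0.5 nM [3H]8-OH-DPAT from 5-HT1A sites in rat hippocampal membranes, following a previously reported method. IC50 in nM, mean of at least 3 determinations ±SEM unless indicated otherwise.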

[4] = pA2 value for the effect in RSV model.; format: functional
Procedure, shortened: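 Isolated rabbit saphenous vein segments were held in organ baths and given two cumulative sumatriptan concentration-response curves. The second curve was run after 60 min incubation with antagonist or vehicle. Apparent pA2 was derived from a single antagonist concentration in at least three preparations.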

[5] = Partition coefficient (logD7.4); conditions: octanol/water, pH 7.4
[6] = target: Sodium-dependent serotonin transporter (Homo sapiens, UniProt P31645); assay: Inhibition of 5-hydroxytryptamine reuptake
[7] = target: Serotonin (5-HT) receptor (Homo sapiens) (UniProt P30939+P41595+Q13639+P28222+P46098+P08908+P28221+P28223+P28335+P28566+P34969+P50406+P47898+A5X5Y0+O95264+Q70Z44+Q8WXA8); assay: 5-hydroxytryptamine level in K+ induced 5-hydroxytryptamine release in guinea pig cortex.; format: functional, tissue-based; conditions: Cavia porcellus, target entry is the homologue from another species
Procedure, shortened: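 Guinea pig (male Dunkin-Hartley) cerebral cortex slices loaded with [3H]5-HT for 30 min, then superfused with oxygenated Krebs solution. Two 4-min 30 mM K+ pulses at 68 and 108 min (S1, S2). Sumatriptan 3 µM, alone or with test compound at 30 nM, 300 nM or 3 µM, given before and during S2. Tabulated value is at 300 nM, reported as % of control S2/S1 ratio; mean (SEM) of 3-4 determinations.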

Sequence of Sodium-dependent serotonin transporter (P31645 whole entry): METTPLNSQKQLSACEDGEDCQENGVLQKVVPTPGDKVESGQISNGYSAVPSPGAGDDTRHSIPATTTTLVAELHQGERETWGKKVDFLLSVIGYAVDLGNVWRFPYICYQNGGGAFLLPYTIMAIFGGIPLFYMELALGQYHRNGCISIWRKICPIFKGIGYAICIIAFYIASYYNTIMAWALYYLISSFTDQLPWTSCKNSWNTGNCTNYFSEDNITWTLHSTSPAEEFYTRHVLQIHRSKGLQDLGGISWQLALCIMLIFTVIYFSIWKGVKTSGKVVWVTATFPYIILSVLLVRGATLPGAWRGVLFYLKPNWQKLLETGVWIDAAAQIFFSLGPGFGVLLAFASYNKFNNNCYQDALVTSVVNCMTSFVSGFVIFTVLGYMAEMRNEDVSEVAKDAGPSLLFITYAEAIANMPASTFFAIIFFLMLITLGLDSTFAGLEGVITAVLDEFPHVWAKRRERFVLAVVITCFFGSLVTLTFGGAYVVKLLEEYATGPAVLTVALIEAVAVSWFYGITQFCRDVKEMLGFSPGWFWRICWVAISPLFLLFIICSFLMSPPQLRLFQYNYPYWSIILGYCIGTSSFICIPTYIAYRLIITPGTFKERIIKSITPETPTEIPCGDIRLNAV
Sequence of 5-hydroxytryptamine receptor 1B (P28564 whole entry): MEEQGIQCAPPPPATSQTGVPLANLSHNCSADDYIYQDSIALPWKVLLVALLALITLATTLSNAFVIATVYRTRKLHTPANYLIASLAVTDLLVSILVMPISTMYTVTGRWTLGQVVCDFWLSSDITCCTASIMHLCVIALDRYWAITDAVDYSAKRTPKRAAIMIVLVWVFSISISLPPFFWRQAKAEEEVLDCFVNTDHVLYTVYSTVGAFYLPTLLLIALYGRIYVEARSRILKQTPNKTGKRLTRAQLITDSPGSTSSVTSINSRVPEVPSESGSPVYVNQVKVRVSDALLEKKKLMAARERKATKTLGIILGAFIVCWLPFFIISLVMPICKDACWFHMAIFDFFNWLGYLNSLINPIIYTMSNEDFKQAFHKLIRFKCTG

Compound	logP [1]	IC50 [2]	IC50 [3]	pA2 [4]	logD [5]	IC50 [6]	Control [7]
COc1ccc(NC(=O)c2ccc(-c3ccc(-c4noc(C)n4)cc3C)cc2)cc1N1CCN(C)CC1 [GR-127935]	4.9	1.6 nM	425 nM	9.9	4.48	1000 nM	
Cc1nc(-c2ccc(-c3ccc(C(=O)N4CCc5cc6c(cc54)C4(CCN(C)CC4)CO6)cc3)c(C)c2)no1 [SB-224289]	6.29	2 nM		7.4	4.64	4700 nM	134%
COc1ccc(NS(=O)(=O)c2ccc(-c3ccc(-c4nnc(C)o4)cc3C)cc2)cc1N1CCN(C)CC1	4.04	60 nM	700 nM	7	3.6	> 1000 nM	155%
COc1ccc(NC(=O)c2ccc(-c3ccc(C(=N)N)cc3C)cc2)cc1N1CCN(C)CC1	3.61	0.5 nM	23 nM	9.6	-0.35	407 nM	155%
COc1ccc(NC(=O)c2ccc(-c3ccc(-c4nnc(C)o4)cc3C)cc2)cc1N1CCN(C)CC1		0.93 nM	> 1000 nM	9.1		> 1000 nM	147%
Cc1nc(-c2ccc(-c3ccc(C(=O)Nc4ccc(O)c(N5CCN(C)CC5)c4)cc3)c(C)c2)no1	4.33	7.3 nM	> 1000 nM	7.3	3.91	> 1000 nM	122%
Cc1nc(-c2ccc(-c3ccc(C(=O)Nc4ccc(OCCF)c(N5CCN(C)CC5)c4)cc3)c(C)c2)no1	5.33	10 nM	5000 nM	8.3	4.91	900 nM	107%
Cc1nnc(-c2ccc(-c3ccc(C(=O)Nc4ccc(O)c(N5CCN(C)CC5)c4)cc3)c(C)c2)o1	3.54	6.3 nM	> 100 nM	8	3.12	4700 nM	147%
Cc1nnc(-c2ccc(-c3ccc(C(=O)Nc4ccc(OS(C)(=O)=O)c(N5CCN(C)CC5)c4)cc3)c(C)c2)o1	3.38	70 nM	7000 nM	8.3	2.96	3800 nM	166%
COc1ccc(NC(=O)c2ccc(-c3ccc(C(N)=O)cc3C)cc2)cc1N1CCN(C)CC1	3.6	1.3 nM	57 nM	10	3.18	> 1000 nM	162%
Cc1nc(-c2ccc(-c3ccc(C(=O)Nc4ccc(OS(=O)(=O)C(F)(F)F)c(N5CCN(C)CC5)c4)cc3)c(C)c2)no1	6.06	700 nM	> 10000 nM		5.64	> 1000 nM	
